Reference: ChEMBL document CHEMBL3856239, “Synthesis and Antiobesity Properties of 6-(4-Chlorophenyl)-3-(4-((3,3-difluoro-1-hydroxycyclobutyl)methoxy)-3-methoxyphenyl)thieno[3,2-d]pyrimidin-4(3H)-one (BMS-814580): A Highly Efficacious Melanin Concentrating Hormone Receptor 1 (MCHR1) Inhibitor” (J Med Chem, 2016)

tested on: not listed separately; test: Plasma concentration in Sprague-Dawley rat assessed as parent compound level at 10 mg/kg, po measured after 8 hrs; assay type: ADME, organism-based; conditions: not given
Method in brief: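 SD rats given 10 mg/kg orally as parent or glycine prodrug (prodrug dose adjusted to parent), in 0.5% Methocel/0.1% Tween 80/99.4% water. Plasma and brain levels of parent measured 8 h post dose, n = 2; 0–8 h plasma AUC also determined.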

Compound	concentration at 8 h
COc1cc(-n2cnc3cc(-c4ccc(Cl)cc4)sc3c2=O)ccc1OCC1(OC(=O)CN)CC1	113 nM
COc1cc(-n2cnc3cc(-c4ccc(Cl)cc4)sc3c2=O)ccc1OCC(C)(C)O	3530 nM
COc1cc(-n2cnc3cc(-c4ccc(Cl)cc4)sc3c2=O)ccc1OCC1(OC(=O)CN)CCC1	15 nM

tested on: not listed separately; test: AUC in Sprague-Dawley rat assessed as parent compound level at 10 mg/kg, po measured after 8 hrs; assay type: ADME, organism-based; parameters: dose 10 mg/kg, time < 8 hr, route oral; conditions: in vivo

Compound	AUC
COc1cc(-n2cnc3cc(-c4ccc(Cl)cc4)sc3c2=O)ccc1OCC1(OC(=O)CN)CC1	5.9 µM·h
COc1cc(-n2cnc3cc(-c4ccc(Cl)cc4)sc3c2=O)ccc1OCC1(OC(=O)CN)CCC1	1.3 µM·h

tested on: Rattus norvegicus; test: Antiobesity activity in DIO Sprague-Dawley rat model assessed as reduction in caloric intake at 10 mg/kg, po qd for 28 days relative to vehicle control; assay type: functional; parameters: scale not given: the % may be the effect or the level left; conditions: not given

Compound	Activity
Cc1c(C(=O)NN2CCCCC2)nn(-c2ccc(Cl)cc2Cl)c1-c1ccc(Cl)cc1 [RIMONABANT]	27%

tested on: not listed separately; test: Solubility of the compound in phosphate buffer at pH 6.4; assay type: physicochemical; conditions: not given
Method in brief: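 Solubility of parent compounds and prodrugs measured in 50 mM phosphate buffer, pH 6.4.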

Compound	solubility
COc1cc(-n2cnc3cc(-c4ccc(Cl)cc4)sc3c2=O)ccc1OCC(C)(C)O	< 1 µg/mL
COc1cc(-n2cnc3cc(-c4ccc(Cl)cc4)sc3c2=O)ccc1OCC1(OC(=O)CN)CCC1	< 1 µg/mL
COc1cc(-n2cnc3cc(-c4ccc(Cl)cc4)sc3c2=O)ccc1OCC(C)(C)OP(=O)(O)O	< 1 µg/mL

tested on: Rattus norvegicus; test: Antiobesity activity in DIO Sprague-Dawley rat model assessed as reduction in body weight at 10 mg/kg, po qd for 28 days relative to vehicle control; assay type: functional; parameters: scale not given: the % may be the effect or the level left; conditions: not given

Compound	Activity
Cc1c(C(=O)NN2CCCCC2)nn(-c2ccc(Cl)cc2Cl)c1-c1ccc(Cl)cc1 [RIMONABANT]	8.5%

biological target: hERG (KCNH2) (Homo sapiens, UniProt Q12809); test: Inhibition of human ERG at 1 uM by patch clamp assay; conditions: not given
Sequence (Q12809 whole entry): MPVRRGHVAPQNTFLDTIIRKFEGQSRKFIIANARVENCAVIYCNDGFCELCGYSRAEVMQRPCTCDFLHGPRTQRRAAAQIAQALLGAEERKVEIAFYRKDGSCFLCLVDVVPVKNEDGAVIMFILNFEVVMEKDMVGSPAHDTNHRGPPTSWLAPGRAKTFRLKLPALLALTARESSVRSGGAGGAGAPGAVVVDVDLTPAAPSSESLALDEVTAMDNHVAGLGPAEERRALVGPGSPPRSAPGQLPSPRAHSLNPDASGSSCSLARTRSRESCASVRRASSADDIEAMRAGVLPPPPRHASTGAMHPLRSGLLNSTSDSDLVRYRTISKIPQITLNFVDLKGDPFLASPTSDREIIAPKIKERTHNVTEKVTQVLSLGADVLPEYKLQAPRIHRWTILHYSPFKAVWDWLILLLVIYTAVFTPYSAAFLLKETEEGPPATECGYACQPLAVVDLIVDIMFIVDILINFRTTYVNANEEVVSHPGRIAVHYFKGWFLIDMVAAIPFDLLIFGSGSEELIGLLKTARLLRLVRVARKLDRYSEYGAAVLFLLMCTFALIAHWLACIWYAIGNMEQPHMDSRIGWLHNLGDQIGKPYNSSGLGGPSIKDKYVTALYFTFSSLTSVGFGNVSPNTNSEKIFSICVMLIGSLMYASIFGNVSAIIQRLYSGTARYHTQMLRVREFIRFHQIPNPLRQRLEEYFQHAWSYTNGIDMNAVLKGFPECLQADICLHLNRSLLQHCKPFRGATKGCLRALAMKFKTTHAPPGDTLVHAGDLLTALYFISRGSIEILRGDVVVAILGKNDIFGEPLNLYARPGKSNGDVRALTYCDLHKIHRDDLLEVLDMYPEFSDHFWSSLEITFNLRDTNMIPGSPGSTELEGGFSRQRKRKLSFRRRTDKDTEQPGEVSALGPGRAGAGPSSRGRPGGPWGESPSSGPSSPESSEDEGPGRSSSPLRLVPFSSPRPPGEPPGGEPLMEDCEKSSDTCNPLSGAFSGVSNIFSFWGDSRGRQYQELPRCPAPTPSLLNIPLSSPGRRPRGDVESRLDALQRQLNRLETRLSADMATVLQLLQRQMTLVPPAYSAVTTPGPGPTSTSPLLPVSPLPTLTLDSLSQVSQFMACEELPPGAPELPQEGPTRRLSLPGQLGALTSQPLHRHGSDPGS

Compound	inhibition at 1 µM
COc1cc(-n2cnc3cc(-c4ccc(Cl)cc4)sc3c2=O)ccc1OC[C@@H](C)O	43.8%

tested on: not listed separately; test: Metabolic stability in human liver microsomes assessed as compound remaining at 3 uM measured after 10 min; assay type: ADME; conditions: read-out: Stability
Method in brief: (§1)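 Test compound at 3.0 µM incubated with liver microsomes for 10 minutes; read-out is percent of parent remaining.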

Compound	remaining at 10 min, 3 µM
COc1cc(-n2cnc3cc(-c4ccc(Cl)cc4)sc3c2=O)ccc1OCC(C)(C)O	100%

tested on: not listed separately; test: Displacement of [Phe13,125I]Tyr19]-MCH from human MCHR1 E4Q/A5T double mutant expressed in HEK293 cells by TopCount scintillation counting method; assay type: cell-based; conditions: not given

Compound	Ki
COc1cc(-n2cnc3cc(-c4ccc(Cl)cc4)sc3c2=O)ccc1OCCN1CCCC1	2.9 to 3.8 nM
COc1cc(-n2cnc3cc(-c4ccc(Cl)cc4)sc3c2=O)ccc1OC[C@@H](C)O	9.5 nM

tested on: not listed separately; test: Drug uptake in Sprague-Dawley rat brain assessed as parent compound level at 10 mg/kg, po measured after 8 hrs; assay type: ADME, organism-based; conditions: read-out: Drug uptake
Method in brief: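 Sprague-Dawley rats dosed orally once at 10 mg/kg as parent or glycinate prodrug (prodrug dose adjusted to parent), vehicle 0.5% Methocel/0.1% Tween 80/99.4% water; parent compound measured in brain 8 h post dose, n = 2.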

Compound	concentration at 8 h
COc1cc(-n2cnc3cc(-c4ccc(Cl)cc4)sc3c2=O)ccc1OCC1(OC(=O)CN)CC1	< 3 nM
COc1cc(-n2cnc3cc(-c4ccc(Cl)cc4)sc3c2=O)ccc1OCC(C)(C)O	7800 nM
COc1cc(-n2cnc3cc(-c4ccc(Cl)cc4)sc3c2=O)ccc1OCC1(OC(=O)CN)CCC1	< 3 nM

tested on: not listed separately; test: Metabolic stability in rat liver microsomes assessed as compound remaining at 3 uM measured after 10 min; assay type: ADME; conditions: read-out: Stability; method in brief: as §1

Compound	remaining at 10 min, 3 µM
COc1cc(-n2cnc3cc(-c4ccc(Cl)cc4)sc3c2=O)ccc1OCC(C)(C)O	98%

tested on: not listed separately; test: Protein binding in rat plasma assessed as unbound fraction; assay type: ADME, cell-free; conditions: not given
Method in brief: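 Plasma protein binding reported as % free drug in rat, DIO rat, dog, cynomolgus monkey, rabbit and human plasma.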

Compound	Fu
COc1cc(-n2cnc3cc(-c4ccc(Cl)cc4)sc3c2=O)ccc1OCC(C)(C)O	0.8%

tested on: not listed separately; test: Lipophilicity, log P of the compound at pH 7 by HPLC analysis; assay type: physicochemical; conditions: buffer
Method in brief: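 LogP determined by HPLC at pH 7.0.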

Compound	logP
COc1cc(-n2cnc3cc(-c4ccc(Cl)cc4)sc3c2=O)ccc1OCC(C)(C)O	4.5

tested on: not listed separately; test: Metabolic stability in mouse liver microsomes assessed as compound remaining at 3 uM measured after 10 min; assay type: ADME; conditions: read-out: Stability; method in brief: as §1

Compound	remaining at 10 min, 3 µM
COc1cc(-n2cnc3cc(-c4ccc(Cl)cc4)sc3c2=O)ccc1OCC(C)(C)O	90%
